Holding throughout (test): two-electrode voltage clamp, Xenopus oocytes
Assay type in all cases: cell-based

Experiment [1] deals with T1, 5-HT3AB receptor (Homo sapiens, UniProt O95264+P46098, O95264:E122Q/P46098:E124Q).
T1 sequence (P46098 24-478 E124Q): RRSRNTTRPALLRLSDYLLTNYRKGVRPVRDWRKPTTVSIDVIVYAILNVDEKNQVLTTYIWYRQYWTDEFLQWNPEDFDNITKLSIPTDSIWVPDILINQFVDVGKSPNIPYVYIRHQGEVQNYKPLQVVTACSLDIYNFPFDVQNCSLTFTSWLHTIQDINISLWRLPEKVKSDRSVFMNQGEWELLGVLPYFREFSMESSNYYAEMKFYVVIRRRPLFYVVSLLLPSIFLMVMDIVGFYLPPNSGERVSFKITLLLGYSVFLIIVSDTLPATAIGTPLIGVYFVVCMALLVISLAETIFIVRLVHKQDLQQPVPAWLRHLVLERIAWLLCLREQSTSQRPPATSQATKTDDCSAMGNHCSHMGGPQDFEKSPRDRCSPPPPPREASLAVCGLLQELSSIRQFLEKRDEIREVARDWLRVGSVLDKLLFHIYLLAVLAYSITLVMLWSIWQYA
T1 sequence (O95264 22-441 E122Q): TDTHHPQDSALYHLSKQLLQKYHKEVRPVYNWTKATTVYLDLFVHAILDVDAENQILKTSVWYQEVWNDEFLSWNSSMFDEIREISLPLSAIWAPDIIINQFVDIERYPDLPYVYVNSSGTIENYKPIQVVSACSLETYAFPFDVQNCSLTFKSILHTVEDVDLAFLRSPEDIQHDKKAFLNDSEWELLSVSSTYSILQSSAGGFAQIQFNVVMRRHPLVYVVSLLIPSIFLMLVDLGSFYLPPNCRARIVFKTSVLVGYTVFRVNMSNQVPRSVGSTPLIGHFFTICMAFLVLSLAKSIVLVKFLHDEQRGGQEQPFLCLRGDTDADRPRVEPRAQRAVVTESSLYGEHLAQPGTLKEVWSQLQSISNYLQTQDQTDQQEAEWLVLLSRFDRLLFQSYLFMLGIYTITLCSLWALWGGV
Summed up:
(§1)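 Human 5-HT3A and 5-HT3B subunits with point mutations were used. Defolliculated stage V–VI Xenopus oocytes were injected with 5–25 ng mRNA and incubated 24–72 h at 18 °C. Recordings were at 22–25 °C, holding at −60 mV. Agonist in Ca2+-free ND96 (pH 7.5) was applied for 15 s, then washed 116 s.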

In experiment [2] the target is T2, 5-HT3AB receptor (Homo sapiens, UniProt O95264+P46098, O95264:Y146A).
T2 sequence (P46098 24-478): T1 sequence (P46098 24-478 E124Q) with Q101E
T2 sequence (O95264 22-441 Y146A): T1 sequence (O95264 22-441 E122Q) with Q101E, Y125A
Summed up:
as §1

Experiment [3] addresses T3, 5-HT3AB receptor (Homo sapiens, UniProt O95264+P46098, O95264:E122Q/O95264:Y146A).
T3 sequence (P46098 24-478): T1 sequence (P46098 24-478 E124Q) with Q101E
T3 sequence (O95264 22-441 E122Q/Y146A): T1 sequence (O95264 22-441 E122Q) with Y125A
The method, boiled down:
as §1

In experiment [4] the target is T4, 5-HT3AB receptor (Homo sapiens, UniProt O95264+P46098, P46098:E124Q).
T4 sequence (P46098 24-478 E124Q): T1 sequence (P46098 24-478 E124Q)
T4 sequence (O95264 22-441): T1 sequence (O95264 22-441 E122Q) with Q101E
Summed up:
as §1

In experiment [5] the target is T5, 5-HT3AB receptor (Homo sapiens, UniProt O95264+P46098, O95264:E122Q).
T5 sequence (P46098 24-478): T1 sequence (P46098 24-478 E124Q) with Q101E
T5 sequence (O95264 22-441 E122Q): T1 sequence (O95264 22-441 E122Q)
The method, boiled down: as §1

The target of experiment [6] is T6, 5-HT3A receptor (homomeric) (Homo sapiens, UniProt P46098, Y148A).
T6 sequence (P46098 24-478 Y148A): T1 sequence (P46098 24-478 E124Q) with Q101E, Y125A

The target in experiment [7] is T7, 5-HT3AB receptor (Homo sapiens, UniProt O95264+P46098, O95264:E122A).
T7 sequence (P46098 24-478): T1 sequence (P46098 24-478 E124Q) with Q101E
T7 sequence (O95264 22-441 E122A): T1 sequence (O95264 22-441 E122Q) with Q101A
Summed up: as §1

Experiment [8] concerns the target T8, 5-HT3AB receptor (Homo sapiens, UniProt O95264+P46098, P46098:Y148A).
T8 sequence (P46098 24-478 Y148A): T1 sequence (P46098 24-478 E124Q) with Q101E, Y125A
T8 sequence (O95264 22-441): T1 sequence (O95264 22-441 E122Q) with Q101E
The method, boiled down:
as §1

The structures appear in SMILES notation. Changes are numbered by the printed parent chain.

By EC50 is commonly meant the concentration giving half of the maximal effect. Low values mean a more potent agent, high ones a less potent agent. Take `N=C(N)NC(=N)Nc1cccc(Cl)c1` [mCPBG]: the EC50 at 5-HT3AB receptor [1] worked out at 2.4 ± 0.4 µM; on 5-HT3AB receptor [2], 4.3 ± 0.3 µM; on 5-HT3AB receptor [3] it was 3.5 ± 0.1 µM; at 5-HT3AB receptor [4], 3 ± 0.7 µM; on 5-HT3AB receptor [5], 2.3 ± 0.1 µM; in experiment [6], 24.7 ± 0.9 µM. Moreover, the concentration giving a half-maximal response (EC50) on 5-HT3AB receptor [7] was 2.4 ± 0.1 µM; at 5-HT3AB receptor [8], 11.2 ± 0.6 µM.

The record behind these values is publication PMC4312754 (Neuropharmacology, 2014).
